Test results taken from ChEMBL document CHEMBL1139138, “Pyrrolidine-constrained phenethylamines: The design of potent, selective, and pharmacologically efficacious dipeptidyl peptidase IV (DPP4) inhibitors from a lead-like screening hit” (Bioorg Med Chem Lett, 2007).
pIC50, pKi: −log10 of the molar value.

Legend:
[1] = Half life in human liver microsome; format: ADME; settings: liver microsomes
Outline: (§1)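 Stability on incubation with rat or human liver microsomes, expressed as half-life.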

Dipeptidyl peptidase 9 = Dipeptidyl peptidase 9 (Homo sapiens, UniProt Q86TI2); experiment: Inhibition of human DPP9
Rattus norvegicus [2] = experiment: AUC in Sprague-Dawley rat at 5 mg/kg, po; format: ADME, organism-based, Plasma; design: dose 5 mg/kg, route oral; settings: in vivo
Outline: (§2)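 Pharmacokinetics in rat dosed at 5 mg/kg and in dog and monkey dosed at 2.5 mg/kg. Cmax, t1/2 (terminal) and AUC were taken from oral dosing. F is oral bioavailability. Vss is volume of distribution at steady state.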

[3] = Cmax in Sprague-Dawley rat at 5 mg/kg, po; format: ADME, organism-based; design: dose 5 mg/kg, route oral; settings: in vivo; outline: as §2
Cytochrome P450 2D6 = Cytochrome P450 2D6 (Homo sapiens, UniProt P10635); experiment: Inhibition of CYP2D6; format: ADME
[4] = Half life in Sprague-Dawley rat at 5 mg/kg, po; format: ADME, organism-based; design: dose 5 mg/kg, route oral; settings: in vivo; outline: as §2
Prolyl endopeptidase = target: T1, Prolyl endopeptidase (Homo sapiens, UniProt P48147); experiment: Inhibition of human POP
T1 sequence (P48147 whole entry): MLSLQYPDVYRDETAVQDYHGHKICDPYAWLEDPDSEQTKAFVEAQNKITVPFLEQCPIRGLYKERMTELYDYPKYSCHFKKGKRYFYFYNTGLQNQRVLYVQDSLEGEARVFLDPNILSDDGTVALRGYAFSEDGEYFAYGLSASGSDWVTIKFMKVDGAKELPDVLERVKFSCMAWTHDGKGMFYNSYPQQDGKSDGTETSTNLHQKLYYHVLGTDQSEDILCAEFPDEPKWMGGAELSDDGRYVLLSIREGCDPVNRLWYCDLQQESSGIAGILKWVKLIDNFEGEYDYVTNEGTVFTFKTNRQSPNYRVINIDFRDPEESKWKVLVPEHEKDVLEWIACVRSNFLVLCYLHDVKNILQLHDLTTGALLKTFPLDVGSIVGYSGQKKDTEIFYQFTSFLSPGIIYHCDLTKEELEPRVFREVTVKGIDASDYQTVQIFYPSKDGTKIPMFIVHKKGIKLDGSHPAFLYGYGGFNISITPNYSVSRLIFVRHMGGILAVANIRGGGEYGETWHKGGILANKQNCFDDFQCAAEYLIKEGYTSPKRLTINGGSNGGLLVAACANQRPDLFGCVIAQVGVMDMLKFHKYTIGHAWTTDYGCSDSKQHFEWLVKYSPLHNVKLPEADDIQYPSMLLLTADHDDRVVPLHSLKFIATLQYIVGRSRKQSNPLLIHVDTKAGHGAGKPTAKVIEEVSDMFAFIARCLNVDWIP

Rattus norvegicus [5] = experiment: Volume of distribution at steady state in Sprague-Dawley rat at 5 mg/kg, po; format: ADME, organism-based; design: dose 5 mg/kg, route oral; settings: in vivo; outline: as §2
Prolyl endopeptidase FAP = target: T2, Prolyl endopeptidase FAP (Homo sapiens, UniProt Q12884); experiment: Inhibition of human FAPalpha
T2 sequence (Q12884 whole entry): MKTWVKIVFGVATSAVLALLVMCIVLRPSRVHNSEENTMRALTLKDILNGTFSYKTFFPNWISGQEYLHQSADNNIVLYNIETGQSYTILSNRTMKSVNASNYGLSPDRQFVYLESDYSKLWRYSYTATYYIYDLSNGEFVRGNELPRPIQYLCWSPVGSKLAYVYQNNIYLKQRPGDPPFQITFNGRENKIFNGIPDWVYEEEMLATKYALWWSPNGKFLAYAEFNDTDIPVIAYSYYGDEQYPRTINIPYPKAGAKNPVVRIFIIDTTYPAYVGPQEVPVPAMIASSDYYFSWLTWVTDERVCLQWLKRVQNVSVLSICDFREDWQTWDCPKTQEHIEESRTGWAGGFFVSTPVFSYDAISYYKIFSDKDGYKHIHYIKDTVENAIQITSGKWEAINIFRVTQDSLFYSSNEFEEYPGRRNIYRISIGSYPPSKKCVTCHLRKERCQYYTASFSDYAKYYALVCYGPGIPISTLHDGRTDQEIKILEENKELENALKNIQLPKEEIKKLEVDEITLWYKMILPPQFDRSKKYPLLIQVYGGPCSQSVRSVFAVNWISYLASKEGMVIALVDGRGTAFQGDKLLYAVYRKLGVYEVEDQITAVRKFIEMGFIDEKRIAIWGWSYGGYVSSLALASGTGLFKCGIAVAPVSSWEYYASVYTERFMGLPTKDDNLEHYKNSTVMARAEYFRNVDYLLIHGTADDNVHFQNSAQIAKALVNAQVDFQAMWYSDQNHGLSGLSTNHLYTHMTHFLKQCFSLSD

[6] = Half life in rat liver microsome; format: ADME; settings: liver microsomes; outline: as §1
[7] = Oral bioavailability in Sprague-Dawley rat at 5 mg/kg, po; format: ADME, organism-based; settings: in vivo; outline: as §2
Cytochrome P450 3A4 = Cytochrome P450 3A4 (Homo sapiens, UniProt P08684); experiment: Inhibition of CYP3A4; format: ADME
[8] = Plasma clearance in Sprague-Dawley rat at 5 mg/kg, po; format: ADME, organism-based; design: dose 5 mg/kg, route oral; outline: as §2
Dipeptidyl peptidase 8 = Dipeptidyl peptidase 8 (Homo sapiens, UniProt Q6V1X1); experiment: Inhibition of human DPP8
Dipeptidyl peptidase 4 [9] = target: T3, Dipeptidyl peptidase 4 (Homo sapiens, UniProt P27487); experiment: Inhibition of human DPP4 by tight binding assay
Dipeptidyl peptidase 4 [10] = target: T3, Dipeptidyl peptidase 4; experiment: Inhibition of human DPP4 in presence of rat plasma protein; format: cell-free
Cytochrome P450 2C9 = Cytochrome P450 2C9 (Homo sapiens, UniProt P11712); experiment: Inhibition of CYP2C9; format: ADME
[11] = Cmax in dog at 2.5 mg/kg, po; format: ADME, organism-based, Canis lupus familiaris; design: dose 2.5 mg/kg, route oral; settings: in vivo; outline: as §2
[12] = Oral bioavailability in dog at 2.5 mg/kg, po; format: ADME, organism-based, Canis lupus familiaris; settings: in vivo; outline: as §2
[13] = Half life in dog at 2.5 mg/kg, po; format: ADME, organism-based, Canis lupus familiaris; design: dose 2.5 mg/kg, route oral; settings: in vivo; outline: as §2
Rattus norvegicus [14] = experiment: Reduction of glucose level in ZDF rat at 3 mg/kg, po […]; format: functional; design: scale not given: the % may be the effect or the level left
Outline: (§3)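 Female Zucker diabetic fatty rats, 10 weeks old, fasted overnight (n = 10/group). They were dosed orally with vehicle or inhibitor at 0.3, 1 or 3 mg/kg at t = −240 min and allowed to feed at t = 0. Blood glucose lowering was measured relative to vehicle.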

Rattus norvegicus [15] = experiment: Reduction of glucose level in ZDF rat at 0.3 mg/kg, po by […]; format: functional; design: scale not given: the % may be the effect or the level left; outline: as §3
Rattus norvegicus [16] = experiment: Reduction of glucose level in ZDF rat at 1 mg/kg, po […]; format: functional; design: scale not given: the % may be the effect or the level left; outline: as §3
Rattus norvegicus [17] = experiment: Inhibition of DPP4 in ZDF rat at 1 mg/kg after 240 mins; format: functional; settings: 4 h
Outline: (§4)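 Female ZDF rats, 10 weeks old, fasted overnight and dosed orally at 1 mg/kg four hours before feeding (t = 0). Plasma drug concentration and the matching plasma DPP4 inhibition were determined at t = 0 and t = 240 min.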

Canis familiaris = experiment: AUC in dog at 2.5 mg/kg, po; format: ADME, organism-based, Canis lupus familiaris, Plasma; design: dose 2.5 mg/kg, route oral; settings: in vivo; outline: as §2
[18] = Plasma concentration in ZDF rat at 1 mg/kg after 240 mins; format: ADME, organism-based; design: dose 1 mg/kg; outline: as §4
[19] = Plasma clearance in dog at 2.5 mg/kg, po; format: ADME, organism-based, Canis lupus familiaris; design: dose 2.5 mg/kg, route oral; outline: as §2

Cytochrome P450 2D6, sequence (P10635 whole entry): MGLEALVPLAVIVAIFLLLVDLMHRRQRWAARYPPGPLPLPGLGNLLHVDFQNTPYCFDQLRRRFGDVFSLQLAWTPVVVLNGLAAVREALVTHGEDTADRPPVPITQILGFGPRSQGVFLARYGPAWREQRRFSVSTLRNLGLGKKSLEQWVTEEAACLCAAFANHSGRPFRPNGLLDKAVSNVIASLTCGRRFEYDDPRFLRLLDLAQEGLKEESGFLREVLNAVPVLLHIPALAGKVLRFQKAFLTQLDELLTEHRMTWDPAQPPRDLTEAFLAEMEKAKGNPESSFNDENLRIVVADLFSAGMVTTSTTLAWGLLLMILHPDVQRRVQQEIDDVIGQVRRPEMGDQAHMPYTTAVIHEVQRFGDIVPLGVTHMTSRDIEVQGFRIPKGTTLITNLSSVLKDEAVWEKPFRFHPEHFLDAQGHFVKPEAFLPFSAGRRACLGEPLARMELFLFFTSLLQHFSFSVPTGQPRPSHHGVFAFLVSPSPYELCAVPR
Cytochrome P450 3A4, sequence (P08684 whole entry): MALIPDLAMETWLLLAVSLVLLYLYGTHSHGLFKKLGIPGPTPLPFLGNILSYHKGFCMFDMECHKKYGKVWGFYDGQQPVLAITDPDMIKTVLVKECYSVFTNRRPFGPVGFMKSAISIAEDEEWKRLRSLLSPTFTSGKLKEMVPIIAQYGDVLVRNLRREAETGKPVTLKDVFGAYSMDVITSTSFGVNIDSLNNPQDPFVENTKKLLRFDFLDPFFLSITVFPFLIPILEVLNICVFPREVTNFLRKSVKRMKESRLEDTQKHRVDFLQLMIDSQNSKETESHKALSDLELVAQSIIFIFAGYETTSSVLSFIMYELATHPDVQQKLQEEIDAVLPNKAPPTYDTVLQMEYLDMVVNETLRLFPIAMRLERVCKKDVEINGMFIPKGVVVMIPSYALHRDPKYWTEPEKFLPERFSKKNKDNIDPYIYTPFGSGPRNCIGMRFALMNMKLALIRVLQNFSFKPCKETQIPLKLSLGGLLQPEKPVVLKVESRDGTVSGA
Cytochrome P450 2C9, sequence (P11712 whole entry): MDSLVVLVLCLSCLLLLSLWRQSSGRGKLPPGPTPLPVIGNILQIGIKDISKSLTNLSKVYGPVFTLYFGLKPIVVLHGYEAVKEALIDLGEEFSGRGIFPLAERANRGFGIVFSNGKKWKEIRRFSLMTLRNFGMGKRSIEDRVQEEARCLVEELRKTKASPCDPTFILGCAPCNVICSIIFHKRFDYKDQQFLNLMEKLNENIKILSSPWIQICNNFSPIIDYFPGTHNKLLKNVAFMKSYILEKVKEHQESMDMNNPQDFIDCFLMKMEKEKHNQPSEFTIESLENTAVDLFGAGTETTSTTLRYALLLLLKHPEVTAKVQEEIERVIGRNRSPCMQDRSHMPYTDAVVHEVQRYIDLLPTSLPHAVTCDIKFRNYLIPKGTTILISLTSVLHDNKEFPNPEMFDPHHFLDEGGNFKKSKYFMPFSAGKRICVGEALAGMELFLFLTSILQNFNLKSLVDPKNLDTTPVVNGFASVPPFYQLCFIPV
T3 sequence (P27487 whole entry): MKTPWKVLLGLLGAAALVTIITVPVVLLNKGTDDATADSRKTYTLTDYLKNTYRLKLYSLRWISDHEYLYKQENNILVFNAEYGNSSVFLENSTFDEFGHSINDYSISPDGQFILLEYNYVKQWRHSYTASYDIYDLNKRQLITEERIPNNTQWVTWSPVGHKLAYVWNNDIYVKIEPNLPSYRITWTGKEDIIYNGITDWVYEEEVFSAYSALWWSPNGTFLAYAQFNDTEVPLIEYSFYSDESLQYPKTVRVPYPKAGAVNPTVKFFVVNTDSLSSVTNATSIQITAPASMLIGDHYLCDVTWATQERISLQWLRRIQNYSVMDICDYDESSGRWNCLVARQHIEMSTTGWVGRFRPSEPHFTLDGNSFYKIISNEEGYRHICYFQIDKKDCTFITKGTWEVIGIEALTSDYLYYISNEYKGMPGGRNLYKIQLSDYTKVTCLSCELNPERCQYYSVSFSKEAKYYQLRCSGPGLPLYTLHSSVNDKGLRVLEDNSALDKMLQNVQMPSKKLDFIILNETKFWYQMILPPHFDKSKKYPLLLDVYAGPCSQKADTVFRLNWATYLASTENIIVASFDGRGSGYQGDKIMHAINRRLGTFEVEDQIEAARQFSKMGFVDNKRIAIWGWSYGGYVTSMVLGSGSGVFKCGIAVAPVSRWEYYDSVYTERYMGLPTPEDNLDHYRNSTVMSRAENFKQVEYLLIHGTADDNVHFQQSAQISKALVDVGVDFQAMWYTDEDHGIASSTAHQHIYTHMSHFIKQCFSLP
Dipeptidyl peptidase 8, sequence (Q6V1X1 whole entry): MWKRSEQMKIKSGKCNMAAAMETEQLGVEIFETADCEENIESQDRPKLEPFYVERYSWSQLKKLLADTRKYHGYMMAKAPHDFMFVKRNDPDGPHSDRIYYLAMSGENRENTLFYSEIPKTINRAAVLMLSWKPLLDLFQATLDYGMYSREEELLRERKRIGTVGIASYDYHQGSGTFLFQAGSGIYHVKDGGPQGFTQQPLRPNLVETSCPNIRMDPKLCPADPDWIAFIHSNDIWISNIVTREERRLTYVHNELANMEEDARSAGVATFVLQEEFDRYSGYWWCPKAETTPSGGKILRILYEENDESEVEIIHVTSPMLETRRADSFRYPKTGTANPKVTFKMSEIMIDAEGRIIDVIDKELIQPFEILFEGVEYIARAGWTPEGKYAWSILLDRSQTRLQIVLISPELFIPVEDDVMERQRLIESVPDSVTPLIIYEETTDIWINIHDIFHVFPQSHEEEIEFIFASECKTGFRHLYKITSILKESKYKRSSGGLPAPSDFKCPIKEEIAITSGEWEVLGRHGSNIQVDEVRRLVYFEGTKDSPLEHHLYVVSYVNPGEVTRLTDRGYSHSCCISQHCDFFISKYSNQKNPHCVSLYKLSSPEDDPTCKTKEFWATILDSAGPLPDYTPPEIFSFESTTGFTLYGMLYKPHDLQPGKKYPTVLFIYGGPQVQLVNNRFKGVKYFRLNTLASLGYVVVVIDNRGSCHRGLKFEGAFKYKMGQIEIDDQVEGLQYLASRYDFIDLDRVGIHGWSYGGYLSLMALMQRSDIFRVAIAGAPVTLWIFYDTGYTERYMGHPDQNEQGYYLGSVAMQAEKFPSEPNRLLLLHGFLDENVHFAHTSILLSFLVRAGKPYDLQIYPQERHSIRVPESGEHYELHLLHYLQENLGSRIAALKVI
Dipeptidyl peptidase 9, sequence (Q86TI2 whole entry): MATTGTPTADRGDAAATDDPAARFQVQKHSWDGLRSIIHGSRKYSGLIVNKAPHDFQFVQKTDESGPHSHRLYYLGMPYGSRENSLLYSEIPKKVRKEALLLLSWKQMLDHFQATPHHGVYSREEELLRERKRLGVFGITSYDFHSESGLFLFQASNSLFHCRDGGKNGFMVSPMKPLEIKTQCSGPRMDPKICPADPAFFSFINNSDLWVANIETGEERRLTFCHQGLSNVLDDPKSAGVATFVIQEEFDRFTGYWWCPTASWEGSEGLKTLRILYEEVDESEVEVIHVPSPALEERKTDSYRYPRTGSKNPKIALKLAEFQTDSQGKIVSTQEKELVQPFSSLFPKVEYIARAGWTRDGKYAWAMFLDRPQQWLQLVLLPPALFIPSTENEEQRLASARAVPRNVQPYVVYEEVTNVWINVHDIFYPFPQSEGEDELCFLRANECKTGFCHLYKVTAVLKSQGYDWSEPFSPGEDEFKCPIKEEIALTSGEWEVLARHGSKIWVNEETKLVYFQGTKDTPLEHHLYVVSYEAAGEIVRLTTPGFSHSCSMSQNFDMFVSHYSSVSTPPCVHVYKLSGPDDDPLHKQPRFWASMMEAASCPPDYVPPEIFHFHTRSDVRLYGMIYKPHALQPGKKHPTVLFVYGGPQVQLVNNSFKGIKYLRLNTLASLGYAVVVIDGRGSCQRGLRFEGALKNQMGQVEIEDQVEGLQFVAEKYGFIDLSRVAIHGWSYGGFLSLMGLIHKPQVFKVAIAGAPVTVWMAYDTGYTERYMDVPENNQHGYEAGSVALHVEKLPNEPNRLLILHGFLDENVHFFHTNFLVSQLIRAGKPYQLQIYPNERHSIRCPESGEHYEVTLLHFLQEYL

Compound	half-life [1]	AUC (Rattus norvegicus [2])	Cmax [3]	half-life [4]	Vdss (Rattus norvegicus [5])	half-life [6]	bioavailability [7]	CL/F [8]	further results
NC1CN(c2cc(-c3ccc(C(=O)O)cc3)ncn2)CC1c1cc(F)c(F)cc1F (centres undefined)	> 3 h					> 3 h			
CN(C)C(=O)c1cccc(-c2cc(N3CC(N)C(c4cc(F)c(F)cc4F)C3)ncn2)c1 (centres undefined)	> 3 h	3140 ng·h/mL	1270 ng/mL	3.5 h	1.77 L/kg	> 3 h	42%	12.2 mL/min/kg	
NC1CN(c2cc(-c3cccc(S(=O)(=O)N4CCOCC4)c3)ncn2)CC1c1cc(F)c(F)cc1F (centres undefined)	> 3 h	515 ng·h/mL	347 ng/mL	1.1 h	1.84 L/kg	> 3 h	21%	34.8 mL/min/kg	pIC50 (Cytochrome P450 2D6): < 5.00; pKi (Dipeptidyl peptidase 4 [9]): 8.49; pKi (Prolyl endopeptidase): < 4.52; pKi (Prolyl endopeptidase FAP): < 4.52; pKi (Dipeptidyl peptidase 4 [10]): 8.77; pIC50 (Cytochrome P450 3A4): < 5.00; pIC50 (Cytochrome P450 2C9): < 5.00
NC1CN(Cc2ccccc2)CC1c1ccc(Cl)cc1Cl (centres undefined)	> 3 h					> 3 h			
NC1CN(c2ccccn2)CC1c1ccc(Cl)cc1Cl (racemic)	> 3 h					> 3 h			
NC1CN(c2ncccn2)CC1c1ccc(Cl)cc1Cl (racemic)	> 3 h					> 3 h			
COc1ccc(-c2cnc(N3CC(N)C(c4ccc(Cl)cc4Cl)C3)nc2)cc1 (racemic)	> 3 h					> 3 h			
Cc1ccc(S(=O)(=O)N2CC(N)C(c3ccc(Cl)cc3Cl)C2)cc1 (racemic)	> 3 h					> 3 h			

Now from value to molecule, other results behind:

half-life [1]	AUC (Rattus norvegicus [2])	Cmax [3]	half-life [4]	Vdss (Rattus norvegicus [5])	half-life [6]	bioavailability [7]	CL/F [8]	Compound	further results
> 3 h	652 ng·h/mL	176 ng/mL	6.8 h	1.78 L/kg	> 3 h	18%	18.3 mL/min/kg	NC1CN(c2cc(-c3cccc(C(=O)O)c3)ncn2)CC1c1cc(F)c(F)cc1F (centres undefined)	pKi (Dipeptidyl peptidase 9): < 5.52; pIC50 (Cytochrome P450 2D6): < 5.00; pKi (Prolyl endopeptidase): < 4.52; pKi (Prolyl endopeptidase FAP): < 4.52; pIC50 (Cytochrome P450 3A4): < 5.00; pKi (Dipeptidyl peptidase 8): < 5.52
> 3 h					> 3 h			CS(=O)(=O)c1cc(F)cc(-c2cc(N3CC(N)C(c4cc(F)c(F)cc4F)C3)ncn2)c1 (centres undefined)	
> 3 h	24400 ng·h/mL	1970 ng/mL	5.5 h	1.15 L/kg	> 3 h	74%	2.5 mL/min/kg	CS(=O)(=O)c1cccc(-c2ncnc(N3CC(N)C(c4cc(F)c(F)cc4F)C3)n2)c1 (centres undefined)	Cmax [11]: 691 ng/mL; pIC50 (Cytochrome P450 2D6): < 5.00; bioavailability [12]: 100%; half-life [13]: 14.9 h; Activity (Rattus norvegicus [14]): -37%; Activity (Rattus norvegicus [15]): -32%; pKi (Prolyl endopeptidase): < 4.52; Activity (Rattus norvegicus [16]): -39%; inhibition in vivo at 1 mg/kg (Rattus norvegicus [17]): > 98%; AUC (Canis familiaris): 12200 ng·h/mL; pKi (Prolyl endopeptidase FAP): < 4.52; pIC50 (Cytochrome P450 3A4): < 5.00; concentration at 4 h [18]: 373 ng/mL; pIC50 (Cytochrome P450 2C9): < 5.00; CL/F [19]: 3.5 mL/min/kg
> 3 h					> 3 h			NC1CN(c2cc(-c3ccccc3)ncn2)CC1c1cc(F)c(F)cc1F (centres undefined)	
> 3 h	22000 ng·h/mL	1810 ng/mL	3.8 h	1.44 L/kg	> 3 h	110%	4.33 mL/min/kg	CS(=O)(=O)c1cccc(-c2cc(N3CC(N)C(c4cc(F)c(F)cc4F)C3)ncn2)c1 (centres undefined)	pKi (Prolyl endopeptidase): < 4.52; pKi (Prolyl endopeptidase FAP): < 4.52
> 3 h					> 3 h			Cl.NC1CN(c2cc(-c3ccsc3)ncn2)CC1c1cc(F)c(F)cc1F (centres undefined)	pIC50 (Cytochrome P450 2D6): 5.96
